Experimental data of several laboratories.
Compare with care: the assays were run in different laboratories.
Target: Mu-type opioid receptor (OPRM1, Homo sapiens, UniProt P35372)
Effect on: ligand displacement

SMILES | method | concentration | inhibition [%]
Ic1cccc2cnccc12 | radioligand | 10 µM | -4
N#Cc1cc(Cn2c(N3CCCC3)nc3ccccc32)ccc1F |  | 10 µM | -6.78
O=C(c1ccc(Cl)cc1)N(Cc1ccccc1)C1CCCCC1 |  | 10 µM | 10.9
O=C1N=C(N2CCCCN2)S/C1=C\c1ccc(F)cc1O | radioligand | 10 µM | < 10
CCCNc1nc2ccccc2n1Cc1ccc(Cl)cc1 |  | 10 µM | 12.4
CCN(Cc1ccccc1C(F)(F)F)C(=O)C1CCN(S(=O)(=O)c2ccc3[nH]ncc3c2)CC1 | radioligand | 10 µM | 5
CCN(CC)c1ccc(C2Nc3ccc(C(=O)c4ccccc4)cc3NC3=C2C(=O)CC(C)(C)C3)cc1 (centres unmarked) | radioligand | 10 µM | 9
CN1CCN(CCCOc2ccc(=O)n(-c3ccc(Cl)c(Cl)c3)n2)CC1 |  | 1 µM | 17.2
COc1cc(NC(C)=O)c(Cl)cc1C(=O)Nc1nccs1 |  | 10 µM | -5.3
COc1ccc(-n2nc(OCCCN3CCCCC3)ccc2=O)cc1 |  | 1 µM | 45.8
O=C(Nc1ccc(S(=O)(=O)N2CCC(Cl)CC2)cc1)c1ccc([N+](=O)[O-])o1 | radioligand | 10 µM | 1
